Hits are enriched below; roughly 3.2% of the tested compounds scored in any of these assays.
Pemphigus Ab inh: inhibitors of pemphigus antibody binding to DSG3, primary screen, biochemical, bead-based, flow cytometry, scFv-GFP | DSG3-coupled beads, scFv-anti-DSG3-GFP binding; hits give low values | binding (percent of control), % at 10 µM | 310,000 tested, 0.48% active;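 active means binding more than 3 SD below its plate's average and above zero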;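 further: hits lower antibody fragment binding to DSG3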
UBC13 inh: UBC13 polyubiquitin chain formation inhibitors, primary screen, biochemical, TR-FRET, uHTS. Ubiquitin-conjugating enzyme E2 N (Homo sapiens), P61088. inhibition, % at 20 µM. 330,000 tested, 0.47% active; in the data active means inhibition above about 45%, passing the limit was not always enough
Apaf-1 inh: inhibitors of human Apaf-1 apoptosome, primary screen, biochemical, DEVD-Rh110 fluorescence, uHTS; reconstituted apoptosome caspase-3 activity; inhibition, % at 20 µM; Apoptotic protease-activating factor 1 (Homo sapiens), O14727; 330,000 tested, 0.71% active; active means inhibition of at least 40% at 20 µM
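System: reconstituted apoptosome with Apaf-1, cytochrome c, caspase-9, procaspase-3, dATP; Signal: Rh110 fluorescence intensity; Schedule: 30 min compound preincubation, 50 min activation, room temperature; Reagent: cytochrome c trigger plus (Z-DEVD)2-Rh110 caspase-3 substrate.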
MEKK3 PB1 HTS: modulators of MEKK3-MEK5 PB1 binding, primary screen, biochemical, wildtype MEKK3, multiplex bead flow cytometry, Alexa488-MEK5; bead-based flow cytometry, Alexa488-MEK5 binding to MEKK3; actives lie on both sides; 0 = blocked by unlabeled MEK5, 100 = vehicle; Mitogen-activated protein kinase kinase kinase 3 (Homo sapiens), Q99759; 290,000 tested, 1.4% active; AID 1529, 2009; binding response (% of control), % at 10 µM;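 active means binding response more than 3 SD above or below the average of its plate-row segment, actives on both sides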;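 further: Alexa488 bead fluorescence after subtracting the streptavidin-only scavenger bead signal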
MEKK2wt PB1 HTS: modulators of MEK5 binding to wildtype MEKK2, primary screen, biochemical, multiplex bead flow cytometry, Alexa488-MEK5; Alexa488-MEK5 binding to MEKK2 WT; actives lie on both sides; Mitogen-activated protein kinase kinase kinase 2 (Homo sapiens), Q9Y2U5; binding response (% of control), % at 10 µM; 290,000 tested, 1.1% active; AID 1531, 2009; in the data active means binding response below about 67% or above about 130%
MEKK2 mut-MEK5: MEK5 binding signal on mutant MEKK2 PB1, primary screen, biochemical, multiplex bead flow cytometry, Alexa488-MEK5; Alexa488-MEK5 binding to MEKK2 mutant; percent response, % at 10 µM; 290,000 tested, 0.35% active; AID 1530, 2009; in the data active means percent response above about 24%, passing the limit was not always enough
MEKK2wt confirm: modulators of MEK5 binding to wildtype MEKK2, confirmation, biochemical, single concentration, multiplex bead flow cytometry. shares compounds with MEKK3 PB1 HTS. Alexa488-MEK5 binding to MEKK2 WT; actives lie on both sides. binding response (% of control), % at 10 µM. 5,900 tested, 2.4% active; in the data active means binding response below about 16% or above about 210%; inactive means in between
MEKK2mut-MEK5: mutant MEKK2 PB1-MEK5 binding signal retest – biochemical, single concentration, multiplex bead flow cytometry, confirmation | shares compounds with MEKK3 PB1 HTS | Alexa488-MEK5 binding to MEKK2 mutant | percent response, % at 10 µM | 5,900 tested, 2% active; in the data active means percent response mostly above about 71%, no sharp cut-off; inactive means mostly below about 38%;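 further: higher means compound restores mutant binding toward wildtype level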
MEKK3-MEK5 inh: MEKK3 wild-type PB1 binding to MEK5, inhibitors, confirmation, biochemical, bead multiplex flow cytometry, single concentration, wildtype; shares compounds with MEKK3 PB1 HTS; Alexa488-MEK5 binding to MEKK3; hits give low values; binding response (% of control), % at 10 µM; 5,900 tested, 1.8% active;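 active means binding response below 72% of control, or above a set upper limit, though filed actives all read lower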
A number is an active result; – = inactive; ? = inconclusive; · = no result given; [ ] = another dose, or the depositor's remark.

SMILES | Pemphigus Ab inh | UBC13 inh | Apaf-1 inh | MEKK3 PB1 HTS | MEKK2wt PB1 HTS | MEKK2 mut-MEK5 | MEKK2wt confirm | MEKK2mut-MEK5 | MEKK3-MEK5 inh
O=C(OCC(O)CO)c1ccccc1Nc1ccnc2cc(Cl)ccc12 (stereo unspecified) | – | – | – | · | · | · | · | · | ·
O=C(O)c1cccc(N/N=C/C2=C(Cl)c3cc(Cl)ccc3SC2)c1 | – | · | · | 28.0[inhibitor] | 10.0[inhibitor] | – | – | – | –
CCC(C)c1ccc(NC(=O)NCCN2CCCCC2)cc1 (stereo unspecified) | – | – | – | – | – | – | · | · | ·
CCOc1ncccc1C(=O)N=c1sccn1C | – | – | – | – | – | – | · | · | ·
N#CC1=C(SCc2ccccc2)NC(=O)CC1c1ccc(O)cc1 (stereo unspecified) | – | – | – | – | – | – | · | · | ·
Cc1cccc(NC(=O)CCC(=O)OCC(=O)c2ccc(Oc3ccc([N+](=O)[O-])cc3)cc2)c1 | – | – | – | 68.0[inhibitor] | – | – | – | – | –
C=CCN1C(=O)/C(=C2/Sc3ccccc3N2CC)SC1=S | – | – | – | – | – | – | · | · | ·
CCN1C(=O)N(CC)C2C1N(CO)C(=O)N2CO (stereo unspecified) | – | – | – | 129 | – | – | – | – | –
O=S(=O)(NC1c2cccc3cccc(c23)C1Sc1ncccn1)c1ccccc1 (stereo unspecified) | – | – | – | 144 | – | – | – | – | –
CCC(NC(=O)NCc1ccccc1)(C(F)(F)F)C(F)(F)F | · | – | – | 151.0 | – | – | – | – | –
CN(C)CCc1cc2c(c3c1ccc1ccccc13)OCO2 | – | ? | – | – | 174 | – | – | – | –
CCCSc1ncnc2sc(C)c(C)c12 | – | – | – | 4.0[inhibitor] | 8.0[inhibitor] | – | 10[inhibitor] | – | 52
CN(CC(=O)Nc1ccc(N2CCOCC2)cc1)CC(=O)Nc1ccc(Cl)cc1[N+](=O)[O-] | – | – | – | – | – | – | · | · | ·
COC(=O)c1ccc2c(=O)n(CCCCCC(=O)NCc3ccc4c(c3)OCO4)c(=O)[nH]c2c1 | – | – | – | 65[inhibitor] | – | – | – | – | –
O=C(CCCN1C(=O)c2ccccc2C1=O)NCc1ccc(F)cc1 | – | – | – | – | – | 33 | – | – | –
Cc1ccc(CNC(=O)Cn2c(=O)c3sccc3n(Cc3ccc([N+](=O)[O-])cc3)c2=O)cc1 | – | – | – | 163.0 | – | – | – | – | –
CC(NC(=O)Nc1ccc(Cl)c(Cl)c1)C(c1ccccc1)N1CCOCC1 (stereo unspecified) | – | – | – | 139.0 | – | – | – | – | –
COc1ccc(C(OCC(O)CNCCc2ccc(S(N)(=O)=O)cc2)c2ccc(OC)cc2)cc1 (stereo unspecified) | – | – | – | – | – | – | · | · | ·
CS(=O)(=O)N(Cc1ccc(Cl)cc1)c1ccc(C(=O)NCC2CCCO2)cc1 (stereo unspecified) | – | – | – | – | – | – | · | · | ·
c1ccc2c(NCCc3c[nH]c4ccccc34)c3ccccc3nc2c1 | – | – | – | – | 220 | 48 | – | – | –

Source: PubChem (several laboratories)
